Measured values reported in ChEMBL document CHEMBL4382236, “Synthesis and biological evaluation of thielocin B1 analogues as protein-protein interaction inhibitors of PAC3 homodimer” (Bioorg Med Chem, 2018).

Tests used:
[1] = molecular target: T1, PAC1-PAC2 complex (Homo sapiens) (UniProt O95456+Q969U7); assay: (§1) Inhibition of N-terminal mKG-labeled PAC1/C-terminal mKG-labeled PAC2 (unknown origin) protein-protein interaction at 0.1 uM preincubated for 1 hr with protein followed by another protein addition and measured after 17 hrs by fluorescence based protein-fragment complementation assay relative to control; type: protein-complex assay
Procedure, shortened: (§2)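 In vitro protein-fragment complementation assay. Compounds were added as DMSO solutions at 10, 1 or 0.1 μM. The decrease in fluorescence intensity was converted to percent inhibition.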

[2] = molecular target: T1, PAC1-PAC2 complex (Homo sapiens); assay: as §1, with “1” for “0.1”; type: protein-complex assay; procedure, shortened: as §2
[3] = molecular target: T2, Proteasome assembly chaperone 3 (Homo sapiens) (UniProt Q9BT73); assay: as §1, with “PAC3/C-terminal” for “PAC1/C-terminal”, “PAC3 homodimer” for “PAC2”, “10” for “0.1”; procedure, shortened: as §2
T2 sequence (whole entry): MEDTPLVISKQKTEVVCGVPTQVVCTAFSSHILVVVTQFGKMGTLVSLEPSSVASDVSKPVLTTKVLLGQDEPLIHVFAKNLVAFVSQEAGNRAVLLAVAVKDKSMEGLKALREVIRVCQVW

[4] = molecular target: T2, Proteasome assembly chaperone 3 (Homo sapiens); assay: as §1, with “PAC3/C-terminal” for “PAC1/C-terminal”, “PAC3 homodimer” for “PAC2”, “1” for “0.1”; procedure, shortened: as §2
[5] = molecular target: T2, Proteasome assembly chaperone 3 (Homo sapiens); assay: as §1, with “PAC3/C-terminal” for “PAC1/C-terminal”, “PAC3 homodimer” for “PAC2”; procedure, shortened: as §2
[6] = molecular target: T1, PAC1-PAC2 complex (Homo sapiens); assay: as §1, with “10” for “0.1”; type: protein-complex assay; procedure, shortened: as §2
[7] = molecular target: T3, Proteasome assembly chaperone 3 (Homo sapiens, UniProt Q9BT73); assay: Inhibition of PAC3 homodimer (unknown origin) protein-protein interaction
T3 sequence (Q9BT73 whole entry): T2 sequence (whole entry)

[8] = molecular target: T4, PAC1-PAC2 complex (Homo sapiens, UniProt O95456+Q969U7); assay: Inhibition of PAC1/PAC2 heterodimer (unknown origin) protein-protein interaction; type: protein-complex assay
T4 sequence (O95456 whole entry): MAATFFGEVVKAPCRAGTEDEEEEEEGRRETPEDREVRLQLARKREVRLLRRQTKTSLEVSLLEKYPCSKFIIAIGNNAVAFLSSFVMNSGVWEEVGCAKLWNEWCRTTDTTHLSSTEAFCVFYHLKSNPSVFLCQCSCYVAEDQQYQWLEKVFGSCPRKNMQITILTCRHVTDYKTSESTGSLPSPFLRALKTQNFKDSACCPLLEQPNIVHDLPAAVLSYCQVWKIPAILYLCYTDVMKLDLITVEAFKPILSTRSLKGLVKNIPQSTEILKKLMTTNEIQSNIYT
T4 sequence (Q969U7 whole entry): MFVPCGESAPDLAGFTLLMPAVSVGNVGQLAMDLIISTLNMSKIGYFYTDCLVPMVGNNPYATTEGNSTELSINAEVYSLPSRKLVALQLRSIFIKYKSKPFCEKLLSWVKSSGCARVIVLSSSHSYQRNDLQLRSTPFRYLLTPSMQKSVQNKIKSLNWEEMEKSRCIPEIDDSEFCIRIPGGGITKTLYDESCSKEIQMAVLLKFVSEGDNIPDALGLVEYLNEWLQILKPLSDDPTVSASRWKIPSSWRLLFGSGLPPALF

| Structure (SMILES) | inhibition [1] [%] | inhibition [2] [%] | inhibition [3] [%] | inhibition [4] [%] | inhibition [5] [%] | inhibition [6] [%] | IC50 [7] [µM] | IC50 [8] [µM] |
| --- | --- | --- | --- | --- | --- | --- | --- | --- |
| COc1c(C)c(OC(=O)c2ccc(Oc3cccc(C(=O)Oc4c(C)c(C)c(C(=O)Oc5c(C)c(C)c(C(=O)O)c(OC)c5C)c(OC)c4C)c3C)c(C)c2)c(C)c(C)c1C(=O)O | 1 | 31 | 99 | 34 | 19 | 89 |  |  |
| COCOC(=O)c1c(C)c(C)c(OC(=O)c2c(C)c(C)c(OC(=O)c3c(C)c(C(=O)Oc4c(C)c(C)c(C(=O)Oc5c(C)c(C)c(C(=O)OCOC)c(OC)c5C)c(OC)c4C)c(OC)c(C)c3OC)c(C)c2OC)c(C)c1OC | 3 | 0 | 2 | 5 | 12 | 1 |  |  |
| COc1c(C)c(OC(=O)c2c(C)c(C)c(OC(=O)c3c(C)c(C(=O)Oc4c(C)c(C)c(C(=O)Oc5c(C)c(C)c(C(=O)O)c(OC)c5C)c(OC)c4C)c(O)c(C)c3O)c(C)c2OC)c(C)c(C)c1C(=O)O | 21 | 23 | 94 | 17 | 4 | 69 |  |  |
| COc1c(C)c(OC(=O)c2ccc(Oc3cccc(C(=O)Oc4c(C)c(C)c(C(=O)Oc5c(C)c(C)c(C(=O)O)c(OC)c5C)c(OC)c4C)c3C)cc2)c(C)c(C)c1C(=O)O | 15 | 37 | 98 | 40 | 4 | 91 |  |  |
| COc1c(C)c(OC(=O)c2c(C)c(C)c(OC[C@@H]3OC(=O)O[C@H]3COc3c(C)c(C)c(C(=O)Oc4c(C)c(C)c(C(=O)O)c(OC)c4C)c(OC)c3C)c(C)c2OC)c(C)c(C)c1C(=O)O | 15 | 17 | 41 | 5 | 2 | 49 |  |  |
| COc1c(C)c(OC(=O)c2c(C)c(C)c(OC(=O)C3=C(C)[C@@](C)(O)[C@@]4(O)Oc5c(C)c(OC)c(C(=O)Oc6c(C)c(C)c(C(=O)O)c(OC)c6C)c(C)c5C[C@@]4(C)C3=O)c(C)c2OC)c(C)c(C)c1C(=O)O |  |  |  |  |  |  | > 250 |  |
| COc1c(C)c(OC(=O)c2ccc(Oc3cccc(C(=O)Oc4c(C)c(C)c(C(=O)Oc5c(C)c(C)c(C(=O)O)c(OC)c5C)c(OC)c4C)c3)cc2)c(C)c(C)c1C(=O)O | 9 | 35 | 99 | 37 | 7 | 98 |  |  |
| COc1c(C)c(OC(=O)c2c(C)c(C)c(OC(=O)c3c(C)c(Oc4c(C)c(C)c(C(=O)Oc5c(C)c(C)c(C(=O)O)c(OC)c5C)c(OC)c4C)c(O)c(C)c3O)c(C)c2OC)c(C)c(C)c1C(=O)O | 9 | 9 |  | 94 | 85 |  | 0.02 | > 250 |
| COc1c(C)c(OC(=O)c2c(C)c(C)c(OC(=O)c3c(C)cc(O)c(Cc4c(C)c(C(=O)Oc5c(C)c(C)c(C(=O)Oc6c(C)c(C)c(C(=O)O)c(OC)c6C)c(OC)c5C)c(O)c(C)c4O)c3O)c(C)c2OC)c(C)c(C)c1C(=O)O |  |  |  |  |  |  | > 250 |  |
| COc1c(C)c(OC(=O)c2c(C)c(C)c(OCc3cccc(COc4c(C)c(C)c(C(=O)Oc5c(C)c(C)c(C(=O)O)c(OC)c5C)c(OC)c4C)c3Br)c(C)c2OC)c(C)c(C)c1C(=O)O | 3 | 5 | 86 | 38 | 26 | 57 |  |  |
| COc1c(C)c(OC(=O)c2c(C)c(C)c(OC(=O)CCC(=O)Oc3c(C)c(C)c(C(=O)Oc4c(C)c(C)c(C(=O)O)c(OC)c4C)c(OC)c3C)c(C)c2OC)c(C)c(C)c1C(=O)O | 5 | 16 | 34 | 9 | 0 | 28 |  |  |
| COCOC(=O)c1c(C)c(C)c(OC(=O)c2c(C)c(C)c(OCc3cccc(COc4c(C)c(C)c(C(=O)Oc5c(C)c(C)c(C(=O)OCOC)c(OC)c5C)c(OC)c4C)c3Br)c(C)c2OC)c(C)c1OC | 3 | 0 | 0 | 0 | 0 | 6 |  |  |
| COc1c(C)c(O)c(C)c(C)c1C(=O)Oc1c(C)c(C)c(C(=O)O)c(OC)c1C | 3 | 0 | 21 | 9 | 11 | 11 |  |  |
| COc1c(C)c(OC(=O)c2c(C)c(C)c(OC/C=C/COc3c(C)c(C)c(C(=O)Oc4c(C)c(C)c(C(=O)O)c(OC)c4C)c(OC)c3C)c(C)c2OC)c(C)c(C)c1C(=O)O | 5 | 16 | 94 | 30 | 7 | 68 |  |  |
| COc1c(C)c(OC(=O)c2c(C)c(C)c(OC(=O)c3c(C)c(C(=O)Oc4c(C)c(C)c(C(=O)Oc5c(C)c(C)c(C(=O)O)c(OC)c5C)c(OC)c4C)c(OC)c(C)c3OC)c(C)c2OC)c(C)c(C)c1C(=O)O | 9 | 2 | 85 | 49 | 29 | 38 |  |  |
| COc1c(C)c(OC(=O)c2c(C)c(C)c(OCc3cccc(COc4c(C)c(C)c(C(=O)Oc5c(C)c(C)c(C(=O)O)c(OC)c5C)c(OC)c4C)n3)c(C)c2OC)c(C)c(C)c1C(=O)O | 9 | 5 | 88 | 43 | 18 | 40 |  |  |
| COc1c(C)c(OC(=O)c2c(C)c(C)c(OC[C@H](O)[C@@H](O)COc3c(C)c(C)c(C(=O)Oc4c(C)c(C)c(C(=O)O)c(OC)c4C)c(OC)c3C)c(C)c2OC)c(C)c(C)c1C(=O)O | 5 | 17 | 53 | 17 | 0 | 39 |  |  |
